Source: ChEMBL document CHEMBL4334504 (J Med Chem, 2019)
Converted amounts (≈) assume the structure as drawn.

What was measured:
Clostridioides difficile [1] = test: Antibacterial activity against Clostridium difficile VPI 10463 ATCC 43255 assessed as bacterial growth inhibition incubated for 48 hrs under anaerobic condition by CLSI protocol based assay; type: functional; settings: ATCC 43255 VPI 10463, 48 h
Outline: (§1)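 Broth microdilution following CLSI guidance. Strains pre-grown anaerobically on BHIS agar (BHI plus yeast extract, vitamin K1, hemin) at 37 °C for 48 h. ~10^5 CFU/mL in BHIS broth added to serial compound dilutions. Incubated anaerobically at 37 °C for 48 h. MIC is the lowest concentration showing visible growth inhibition.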

Clostridioides difficile [2] = test: Antibacterial activity against Clostridium difficile 4118 ATCC BAA 1870 assessed as bacterial growth inhibition incubated for 48 hrs under anaerobic condition by CLSI protocol-based assay; type: functional; settings: 4118 ATCC BAA 1870, 48 h; outline: as §1
Bifidobacterium bifidum = test: Effect on growth of Bifidobacterium bifidum 212A ATCC 11863 measured after 48 hrs in anerobic conditions by CLSI method; type: organism-based; settings: in vivo
[3] = Effect on growth of Lactobacillus gasseri EX336960VC03 HM 400 measured after 48 hrs in 5% CO2 by CLSI method; settings: lactobacillus gasseri ex336960vc03, 48 h
Escherichia coli = test: Effect on growth of Escherichia coli ATCC 25922 assessed as bacterial growth inhibition measured after 16 to 18 hrs by CLSI method; type: organism-based; settings: in vivo
Outline: (§2)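 CLSI microdilution. Colonies from TSA (16-20 h, 37 °C) suspended in PBS to 0.5 McFarland, then diluted in TSB to ~10^5 CFU/mL. Incubated with serial compound dilutions for 16-20 h at 37 °C. MIC is the lowest concentration inhibiting growth.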

[4] = test system: Lacticaseibacillus paracasei; test: Effect on growth of Lactobacillus casei ATCC 334 measured after 48 hrs in 5% CO2 by CLSI method
Enterobacter cloacae = test: Effect on growth of Enterobacter cloacae ATCC BAA 1143 assessed as bacterial growth inhibition measured after 16 to 18 hrs grown in tryptic soy medium by CLSI method; type: organism-based; settings: in vivo; outline: as §2
[5] = Effect on growth of Lactobacillus crispatus JV-V01 HM 103 measured after 48 hrs in 5% CO2 by CLSI method; settings: lactobacillus crispatus jv-v01, 48 h

| Molecule | MIC (Clostridioides difficile [1]) [µM] | MIC (Clostridioides difficile [2]) [µM] | further results |
| --- | --- | --- | --- |
| O=c1[nH]c(/C=C/c2ccc(O)cc2)nc2c([N+](=O)[O-])csc12 | 13 (≈ 4.1 µg/mL) | 26 (≈ 8.2 µg/mL) |  |
| C#Cc1ccc(/C=C/c2nc3c([N+](=O)[O-])csc3c(=O)[nH]2)cc1 | 12 (≈ 3.88 µg/mL) | 6 (≈ 1.94 µg/mL) |  |
| Cc1nc2c([N+](=O)[O-])csc2c(=O)n1CC(=O)N1CCOCC1 | 94 (≈ 31.8 µg/mL) | 47 (≈ 15.9 µg/mL) |  |
| Cc1nc2cscc2c(=O)[nH]1 | 768 (≈ 128 µg/mL) | 192 (≈ 31.9 µg/mL) |  |
| O=C(O)c1ccc(/C=C/c2nc3c([N+](=O)[O-])csc3c(=O)[nH]2)cc1 | 184 (≈ 63.2 µg/mL) | 46 (≈ 15.8 µg/mL) |  |
| Cc1nc2ccoc2c(=O)[nH]1 | > 852 | > 852 |  |
| O=c1[nH]c(/C=C/c2cccs2)nc2c([N+](=O)[O-])csc12 | 13 (≈ 3.97 µg/mL) | 13 (≈ 3.97 µg/mL) |  |
| Cc1nc(Nc2ccccc2)c2scc([N+](=O)[O-])c2n1 | 14 (≈ 4.01 µg/mL) | 28 (≈ 8.02 µg/mL) |  |
| Cc1nc(Cl)c2scc([N+](=O)[O-])c2n1 | 34 (≈ 7.81 µg/mL) | 17 (≈ 3.9 µg/mL) |  |
| CCOC(=O)Cn1c(C)nc2c([N+](=O)[O-])csc2c1=O | 54 (≈ 16.1 µg/mL) | 54 (≈ 16.1 µg/mL) |  |
| O=[N+]([O-])c1csc2c(N3CCOCC3)nc(/C=C/c3ccc(F)cc3)nc12 | 166 (≈ 64.1 µg/mL) | 166 (≈ 64.1 µg/mL) |  |
| CCCc1nc2c([N+](=O)[O-])csc2c(=O)[nH]1 | 67 (≈ 16 µg/mL) | 67 (≈ 16 µg/mL) |  |
| O=c1[nH]c(-c2cccc([N+](=O)[O-])c2)nc2c([N+](=O)[O-])csc12 | 50 (≈ 15.9 µg/mL) | 50 (≈ 15.9 µg/mL) |  |
| O=c1c2scc([N+](=O)[O-])c2nc(/C=C/c2ccc(F)cc2)n1Cc1ccccc1 | 157 (≈ 64 µg/mL) | 157 (≈ 64 µg/mL) |  |
| Cc1nc2c([N+](=O)[O-])scc2c(=O)[nH]1 | 38 (≈ 8.03 µg/mL) | 38 (≈ 8.03 µg/mL) | MIC (Bifidobacterium bifidum): > 700 µM; MIC [3]: > 700 µM; MIC (Escherichia coli): > 700 µM; MIC [4]: > 700 µM; MIC (Enterobacter cloacae): > 700 µM; MIC [5]: > 700 µM |
| GENTAMICIN |  |  | MIC (Escherichia coli): 8 µM; MIC (Enterobacter cloacae): <= 1 uM |
| Cc1nc2c([N+](=O)[O-])csc2c(=O)n1CCc1ccccc1 | 13 (≈ 4.1 µg/mL) | 13 (≈ 4.1 µg/mL) |  |
| Cc1csc2c(O)ncnc12 | > 770 | > 770 |  |
| Cc1nc2c([N+](=O)[O-])csc2c(=O)n1CC(=O)O | > 475 | > 475 |  |
| Cc1nc2c(F)cccc2c(=O)[nH]1 | > 718 | > 718 |  |
| Cc1nc2c([N+](=O)[O-])csc2c(=O)n1Cc1ccccc1[N+](=O)[O-] | 23 (≈ 7.97 µg/mL) | 23 (≈ 7.97 µg/mL) |  |
| Cc1nc2c([N+](=O)[O-])coc2c(=O)[nH]1 | 41 (≈ 8 µg/mL) | 41 (≈ 8 µg/mL) | MIC (Bifidobacterium bifidum): > 700 µM; MIC [3]: > 700 µM; MIC (Escherichia coli): > 700 µM; MIC [4]: > 700 µM; MIC (Enterobacter cloacae): > 700 µM; MIC [5]: > 700 µM |
| O=c1[nH]cnc2ccc([N+](=O)[O-])cc12 | 335 (≈ 64 µg/mL) | 335 (≈ 64 µg/mL) | MIC (Bifidobacterium bifidum): > 700 µM; MIC [3]: > 700 µM; MIC (Escherichia coli): > 700 µM; MIC [4]: > 700 µM; MIC (Enterobacter cloacae): > 700 µM; MIC [5]: > 700 µM |
| Cc1nc2c([N+](=O)[O-])csc2c(=O)n1-c1cccc(C(=O)O)c1 | 193 (≈ 63.9 µg/mL) | > 386 |  |
| O=C(O)c1ccc(/C=C/c2nc3c([N+](=O)[O-])csc3c(=O)[nH]2)o1 | > 384 | > 384 |  |
| O=c1[nH]cnc2c([N+](=O)[O-])csc12 | 10 (≈ 1.97 µg/mL) | 20 (≈ 3.94 µg/mL) |  |

| Molecule | MIC (Clostridioides difficile [1]) [µM] | MIC (Clostridioides difficile [2]) [µM] | further results |
| --- | --- | --- | --- |
| O=[N+]([O-])c1csc2c(Cl)nc(/C=C/c3ccc(F)cc3)nc12 | 95 (≈ 31.9 µg/mL) | 95 (≈ 31.9 µg/mL) |  |
| Cc1nc2c([N+](=O)[O-])csc2c(=O)n1Cc1ccc(C#N)cc1 | 50 (≈ 16.3 µg/mL) | 25 (≈ 8.16 µg/mL) |  |
| CN[C@H](CC(C)C)C(=O)N[C@H]1C(=O)N[C@@H](CC(N)=O)C(=O)N[C@H]2C(=O)N[C@H]3C(=O)N[C@H](C(=O)N[C@H](C(=O)O)c4cc(O)cc(O)c4-c4cc3ccc4O)[C@H](O)c3ccc(c(Cl)c3)Oc3cc2cc(c3O[C@@H]2O[C@H](CO)[C@@H](O)[C@H](O)[C@H]2O[C@H]2C[C@](C)(N)[C@H](O)[C@H](C)O2)Oc2ccc(cc2Cl)[C@H]1O [VANCOMYCIN] | 0.3 (≈ 0.435 µg/mL) | 0.7 (≈ 1.01 µg/mL) | MIC [3]: <= 1 uM; MIC [5]: <= 1 uM |
| Cc1nc2c([N+](=O)[O-])csc2c(=O)n1CC(=O)Nc1ccccc1 | 23 (≈ 7.92 µg/mL) | 46 (≈ 15.8 µg/mL) |  |
| Cc1nc2c([N+](=O)[O-])csc2c(=O)n1CC(=O)N1CCN(C)CC1 | 91 (≈ 32 µg/mL) | 91 (≈ 32 µg/mL) |  |
| Cc1nc2c([N+](=O)[O-])csc2c(=O)n1Cc1cccc([N+](=O)[O-])c1 | 23 (≈ 7.97 µg/mL) | 23 (≈ 7.97 µg/mL) |  |
| Cc1nc2c([N+](=O)[O-])csc2c(=O)n1CC(=O)OC(C)(C)C | 98 (≈ 31.9 µg/mL) | 49 (≈ 15.9 µg/mL) |  |
| COc1ccc(-n2c(C)nc3c([N+](=O)[O-])csc3c2=O)cc1 | 101 (≈ 32 µg/mL) | 202 (≈ 64.1 µg/mL) |  |
| Cc1nc2ncccc2c(=O)[nH]1 | > 794 | > 794 |  |
| O=c1[nH]c(/C=C/c2ccco2)nc2c([N+](=O)[O-])csc12 | 27 (≈ 7.81 µg/mL) | 27 (≈ 7.81 µg/mL) |  |
| COc1ccc(Cn2c(C)nc3c([N+](=O)[O-])csc3c2=O)cc1 | 24 (≈ 7.95 µg/mL) | 24 (≈ 7.95 µg/mL) |  |
| Oc1ncnc2ccsc12 | 840 (≈ 128 µg/mL) | 420 (≈ 63.9 µg/mL) |  |
| Cc1nc2c([N+](=O)[O-])csc2c(=O)n1-c1ccc(-c2ccccc2)cc1 | 176 (≈ 64 µg/mL) | 352 (≈ 128 µg/mL) |  |
| O=c1[nH]c(/C=C/c2cccc(F)c2)nc2c([N+](=O)[O-])csc12 | 13 (≈ 4.12 µg/mL) | 13 (≈ 4.12 µg/mL) |  |
| Cc1nc2c([N+](=O)[O-])cccc2c(=O)[nH]1 | 156 (≈ 32 µg/mL) | 312 (≈ 64 µg/mL) | MIC (Bifidobacterium bifidum): > 700 µM; MIC [3]: > 700 µM; MIC (Escherichia coli): > 700 µM; MIC [4]: > 700 µM; MIC (Enterobacter cloacae): > 700 µM; MIC [5]: > 700 µM |
| Cc1nc2ccsc2c(=O)[nH]1 | 385 (≈ 64 µg/mL) | > 770 |  |
| Cc1nc2c([N+](=O)[O-])csc2c(=O)n1-c1ccc(C(C)C)cc1 | > 389 | > 389 |  |
| Cc1ncc([N+](=O)[O-])n1CCO [METRONIDAZOLE] | 1.5 (≈ 0.257 µg/mL) | 0.7 (≈ 0.12 µg/mL) | MIC (Bifidobacterium bifidum): > 1496 µM; MIC [3]: > 1496 µM; MIC [4]: 47 µM (≈ 8.04 µg/mL); MIC [5]: > 1496 µM |
| CCc1nc2c([N+](=O)[O-])csc2c(=O)[nH]1 | 35 (≈ 7.88 µg/mL) | 35 (≈ 7.88 µg/mL) |  |
| O=c1[nH]c(/C=C/c2ccccc2)nc2c([N+](=O)[O-])csc12 | 52 (≈ 15.6 µg/mL) | 13 (≈ 3.89 µg/mL) |  |
| COc1ccc(/C=C/c2nc3c([N+](=O)[O-])csc3c(=O)[nH]2)cc1 | 12 (≈ 3.95 µg/mL) | 12 (≈ 3.95 µg/mL) |  |
| O=c1[nH]c(/C=C/c2ccc([N+](=O)[O-])cc2)nc2c([N+](=O)[O-])csc12 | 12 (≈ 4.13 µg/mL) | 24 (≈ 8.26 µg/mL) |  |
| O=c1[nH]c(-c2ccccc2)nc2ccsc12 | > 560 | > 560 |  |
| N#Cc1ccc(/C=C/c2nc3c([N+](=O)[O-])csc3c(=O)[nH]2)cc1 | > 197 | > 197 |  |
| Cc1nc2c(C)csc2c(=O)[nH]1 | > 710 | > 710 |  |
| Cc1nc2c(N)cccc2c(=O)[nH]1 | > 730 | > 730 |  |
